ChEMBL document CHEMBL1221306, “Synthesis, activity, and pharmacokinetic properties of a series of conformationally-restricted thiourea analogs as novel hepatitis C virus inhibitors” (Bioorg Med Chem, 2010)

Columns and labels:
Hepatitis C virus = assay: Antiviral activity against HCV1b infected in human HuH7 cells assessed as inhibition of viral replication after 24 hrs; format: functional, organism-based, Hepacivirus hominis; conditions: genotype 1b, Huh-7, 24 h
[1] = Cytotoxicity against human HuH7 cells after 24 hrs; format: cell-based, Huh-7
[2] = Clearance in Sprague-Dawley rat at 5 mg/kg, iv; format: ADME, organism-based; design: dose 5 mg/kg, route intravenous; conditions: in vivo
Method in brief: (§1)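 Male rats (330–380 g, 9–10 weeks old, n = 3) were given the compound as a solution in DMA/propylene glycol (20:80, v/v), either iv at 5 mg/kg or po at 25 mg/kg. Rats were fasted and had jugular-vein cannulae. Blood was sampled at 0, 2, 5 (iv only) and 15 min, 30 min, and 1, 2, 4, 6, 8 and 24 h. Plasma was assayed by HPLC–MS/MS and analysed non-compartmentally.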

[3] = Volume of distribution at steady state in Sprague-Dawley rat at 5 mg/kg, iv; format: ADME, organism-based; design: dose 5 mg/kg, route intravenous; conditions: in vivo, read-out: Vdss; method in brief: as §1
[4] = Half life in Sprague-Dawley rat at 5 mg/kg, iv; format: ADME, organism-based; design: dose 5 mg/kg, route intravenous; conditions: in vivo; method in brief: as §1
[5] = AUC in Sprague-Dawley rat at 5 mg/kg, iv; format: ADME, organism-based; design: dose 5 mg/kg, route intravenous; conditions: plasma; method in brief: as §1
[6] = Cmax in Sprague-Dawley rat at 25 mg/kg, po; format: ADME, organism-based; design: dose 25 mg/kg, route oral; conditions: in vivo; method in brief: as §1
[7] = Tmax in Sprague-Dawley rat at 25 mg/kg, po; format: ADME, organism-based; design: dose 25 mg/kg, route oral; conditions: in vivo; method in brief: as §1
[8] = Half life in Sprague-Dawley rat at 25 mg/kg, po; format: ADME, organism-based; design: dose 25 mg/kg, route oral; conditions: in vivo; method in brief: as §1
[9] = AUC in Sprague-Dawley rat at 25 mg/kg, po; format: ADME, organism-based; design: dose 25 mg/kg, route oral; conditions: plasma; method in brief: as §1
[10] = Oral bioavailability in Sprague-Dawley rat at 25 mg/kg; format: ADME, organism-based; conditions: in vivo; method in brief: as §1

Compound | EC50 (Hepatitis C virus) [µM] | CC50 at 24 h [1] [µM] | other results
NC(=S)Nc1ccc2c(c1)Cc1ccccc1-2 | 2.09 | > 50 | –
NC(=S)Nc1ccc2c(c1)Cc1cc(Br)ccc1-2 | 0.3 | > 50 | clearance [2]: 17 mL/min/kg; Vd [3]: 2.8 L/kg; half-life [4]: 2.6 h; AUC [5]: 4940 ng·h/mL; Cmax [6]: 106 ng/mL; Tmax [7]: 0.7 h; half-life [8]: 3.8 h; AUC [9]: 294 ng·h/mL; bioavailability [10]: 1.2%
NC(=S)Nc1ccc2c(c1)C(=O)c1cc(Br)ccc1-2 | 0.57 | > 50 | clearance [2]: 127 mL/min/kg; Vd [3]: 2 L/kg; half-life [4]: 1.4 h; AUC [5]: 655 ng·h/mL; Cmax [6]: 65.3 ng/mL; Tmax [7]: 0.25 h; half-life [8]: 1.7 h; AUC [9]: 43 ng·h/mL; bioavailability [10]: 1.3%
NC(=S)Nc1ccc2c(c1)-c1ccccc1C2=O | 21 | > 50 | –
COc1cc2c(cc1NC(N)=S)oc1ccccc12 | 5.51 | > 50 | –
CCn1c2ccccc2c2cc(NC(N)=S)ccc21 | 7.55 | > 50 | –
NC(=S)Nc1ccc2oc(=O)c3ccccc3c2c1 | > 50 | > 50 | –
NC(=S)Nc1ccc2c(c1)N1CCN=C1S2 | > 50 | > 50 | –
NC(=S)Nc1ccc2cn[nH]c2c1 | > 50 | > 50 | –
NC(=S)Nc1ccc2nn[nH]c2c1 | > 50 | > 50 | –
NC(=S)Nc1ccc2[nH]ncc2c1 | > 50 | > 50 | –
NC(=O)Nc1ccc2c(c1)Cc1cc(Br)ccc1-2 | > 50 | > 50 | –
S=C(Nc1ccccc1)Nc1ccc2c(c1)Cc1cc(Br)ccc1-2 | 42.8 | 46.2 | –
S=C(NCc1ccccc1)Nc1ccc2c(c1)Cc1cc(Br)ccc1-2 | > 50 | > 50 | –
S=C(Nc1ccc2c(c1)Cc1cc(Br)ccc1-2)Nc1cccc2ccccc12 | 15.4 | > 50 | –
S=C(Nc1ccc(N2CCOCC2)cc1)Nc1ccc2c(c1)Cc1cc(Br)ccc1-2 | 34.1 | 18.1 | –
S=C(Nc1cccnc1)Nc1ccc2c(c1)Cc1cc(Br)ccc1-2 | > 50 | 19.7 | –
CNC(=S)Nc1ccc2c(c1)Cc1cc(Br)ccc1-2 | > 50 | > 50 | –
CCNC(=S)Nc1ccc2c(c1)Cc1cc(Br)ccc1-2 | > 50 | > 50 | –
NC(=S)Nc1ccc2c(c1)Cc1cc(N)ccc1-2 | > 50 | > 50 | –
CN(C)c1ccc2c(c1)Cc1cc(NC(N)=S)ccc1-2 | 1.11 | > 50 | –
CCN(CC)c1ccc2c(c1)Cc1cc(NC(N)=S)ccc1-2 | 0.83 | > 50 | –
CCCN(CCC)c1ccc2c(c1)Cc1cc(NC(N)=S)ccc1-2 | 0.44 | 19.5 | –
CCCCN(CCCC)c1ccc2c(c1)Cc1cc(NC(N)=S)ccc1-2 | 0.72 | 40.7 | –
NC(=S)Nc1ccc2c(c1)Cc1cc(N(Cc3ccccc3)Cc3ccccc3)ccc1-2 | 0.39 | 35.6 | –
CCCNc1ccc2c(c1)Cc1cc(NC(N)=S)ccc1-2 | 0.42 | > 50 | –
CCCCNc1ccc2c(c1)Cc1cc(NC(N)=S)ccc1-2 | 0.38 | > 50 | –
NC(=S)Nc1ccc2c(c1)Cc1cc(NCc3ccccc3)ccc1-2 | 0.49 | > 50 | –
NC(=S)Nc1cccc(Oc2ccccc2)c1 | – | > 50 | –
